Results taken from ChEMBL document CHEMBL4406863, “Effective Virtual Screening Strategy toward heme-containing proteins: Identification of novel IDO1 inhibitors” (Eur J Med Chem, 2019).
Calls of active or inactive are those of the source. The rule behind the calls is not given here.

Key:
[1] = target: Indoleamine 2,3-dioxygenase 1 (Homo sapiens, UniProt P14902); assay: Inhibition of IDO1 in IFN-gamma stimulated human HeLa cells assessed as reduction in kynurenine production using L-tryptophan as substrate incubated for 24 hrs; type: cell-based
Chain of Indoleamine 2,3-dioxygenase 1 (P14902 whole entry): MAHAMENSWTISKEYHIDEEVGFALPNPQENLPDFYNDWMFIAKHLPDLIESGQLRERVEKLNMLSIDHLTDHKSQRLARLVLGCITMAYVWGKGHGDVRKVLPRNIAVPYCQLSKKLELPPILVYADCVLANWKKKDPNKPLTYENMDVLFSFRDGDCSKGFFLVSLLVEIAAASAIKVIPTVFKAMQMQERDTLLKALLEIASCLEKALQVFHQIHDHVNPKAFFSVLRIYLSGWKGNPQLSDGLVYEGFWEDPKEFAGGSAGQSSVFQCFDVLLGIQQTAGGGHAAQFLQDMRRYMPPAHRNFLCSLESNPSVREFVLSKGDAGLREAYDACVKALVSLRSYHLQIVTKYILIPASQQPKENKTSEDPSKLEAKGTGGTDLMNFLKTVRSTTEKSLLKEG

[2] = Cytotoxicity against human HeLa cells assessed as survival rate at 30 uM incubated for 24 hrs by MTT assay relative to control; type: cell-based; details: read-out: Activity
CT26 [3] = assay: Antitumor activity against mouse CT26 cells xenografted in immunodeficient BALB/c nude mouse assessed as reduction in tumour growth at 25 mg/kg, ip administered every two days for 17 days and measured at day 17 by vernier caliper method; type: functional, organism-based
[4] = target: Tryptophan 2,3-dioxygenase (Homo sapiens) (UniProt P48775); assay: Inhibition of IFN-gamma-induced human TDO2 transfected in HeLa cells at 10 times IDO1 IC50 concentration using L-tryptophan as substrate incubated for 24 hrs relative to control; type: cell-based
Chain of Tryptophan 2,3-dioxygenase (Homo sapiens) (P48775 whole entry, looked up): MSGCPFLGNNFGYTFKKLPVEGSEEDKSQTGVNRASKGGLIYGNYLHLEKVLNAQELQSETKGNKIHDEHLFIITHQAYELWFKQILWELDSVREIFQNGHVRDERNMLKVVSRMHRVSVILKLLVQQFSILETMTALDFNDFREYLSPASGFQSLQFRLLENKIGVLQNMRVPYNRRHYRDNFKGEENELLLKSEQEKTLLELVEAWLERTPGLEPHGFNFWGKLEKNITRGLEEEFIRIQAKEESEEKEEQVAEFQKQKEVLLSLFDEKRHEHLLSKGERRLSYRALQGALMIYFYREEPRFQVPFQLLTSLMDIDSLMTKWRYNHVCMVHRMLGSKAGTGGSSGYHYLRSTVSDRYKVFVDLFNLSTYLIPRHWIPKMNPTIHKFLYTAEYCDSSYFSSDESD
Summary of the method: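 HeLa cells transfected for 24 h with a human TDO2 plasmid, then reseeded at 5 × 10^3/well. After 6 h, IFN-γ and compounds added in medium with […] for 24 h. Supernatant treated with 6.1 N TCA at 50 °C for 30 min and centrifuged; kynurenine read with p-dimethylaminobenzaldehyde at 480 nm.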

[5] = target: Indoleamine 2,3-dioxygenase 1 (Mus musculus) (UniProt P28776); assay: Reversal of IDO1-mediated immunosuppression in mouse CT26 co-cultured with T-cells assessed as increase in T cell proliferation measured after 48 hrs by MTT assay
Chain of Indoleamine 2,3-dioxygenase 1 (Mus musculus) (P28776 whole entry, looked up): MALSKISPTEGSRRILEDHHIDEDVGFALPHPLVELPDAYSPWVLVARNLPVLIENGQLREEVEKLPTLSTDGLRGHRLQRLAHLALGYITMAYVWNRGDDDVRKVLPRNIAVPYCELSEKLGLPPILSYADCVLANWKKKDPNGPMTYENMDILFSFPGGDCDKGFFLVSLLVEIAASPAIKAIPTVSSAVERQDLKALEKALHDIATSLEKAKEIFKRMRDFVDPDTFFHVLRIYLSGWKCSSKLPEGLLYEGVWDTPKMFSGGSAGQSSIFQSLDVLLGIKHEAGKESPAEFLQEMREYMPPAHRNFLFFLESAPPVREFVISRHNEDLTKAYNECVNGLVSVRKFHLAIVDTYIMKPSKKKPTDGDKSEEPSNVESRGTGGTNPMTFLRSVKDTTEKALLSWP
Summary of the method: (§1)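 CT26 cells (1 × 10^5/well) exposed to compound ([…]) in medium with […] for 48 h. BALB/c splenic T cells resuspended in a 1:1 mix of this supernatant and RPMI/10% FBS with […] for 48 h. IFN-γ measured by ELISA; proliferation by MTT (1 mg/mL, 4 h, 37 °C, DMSO, 570 nm). Three replicate wells, mean ± SEM.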

[6] = target: Indoleamine 2,3-dioxygenase 1 (Mus musculus) (UniProt P28776); assay: Reversal of IDO1-mediated immunosuppression in mouse CT26 co-cultured with T-cells assessed as ConA- stimulated differentiation of Treg cells at 0.3 uM measured after 48 hrs by FOXP3-APC based flow cytometry analysis (reference value: 11.4 %)
HeLa = assay: Effect on IDO1 expression in IFN-gamma-stimulated human HeLa cells at 3 times IDO1 IC50 for 24 hrs by western blot analysis; type: functional, cell-based
Summary of the method: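 HeLa cells (2 × 10^5/well) exposed to human IFN-γ 100 ng/mL with or without compound for 24 h. Lysis in 50 mM Tris-HCl pH 8.0 with detergents and protease inhibitors, then 10% SDS-PAGE and PVDF transfer. Membrane blocked with 5% milk and probed with anti-IDO antibody and HRP secondary; band intensity quantified.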

CT26 [7] = assay: Antitumor activity against mouse CT26 cells xenografted in BALB/c mouse assessed as decrease in tumour growth at 50 mg/kg, po via gavage for 17 days by vernier caliper method; type: functional, organism-based
CT26 [8] = assay: Antitumor activity against mouse CT26 cells xenografted in immunodeficient BALB/c nude mouse assessed as reduction in tumour growth at 50 mg/kg, po via gavage for 10 days by vernier caliper method; type: functional, organism-based
Summary of the method: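 BALB/c nude mice carrying subcutaneous CT26 tumors (1 × 10^6 cells, armpit). Randomized 3 days post-implant into vehicle or treatment groups (n = 6). Oral gavage given on days 1–10; 5-Fu served as reference. Tumor volume and body weight recorded, and tumors weighed after sacrifice.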

Mus musculus [9] = assay: Induction of apoptosis in BALB/c mouse xenografted with CT26 cells assessed as decrease in PCNA expression at 50 mg/kg via oral gavage for 17 days by immunohistochemistry analysis; type: functional, organism-based
Summary of the method: (§2)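 Paraffin sections of CT26 tumors from the 17-day BALB/c study. Sections deparaffinized, rehydrated and treated with 2% H2O2. Blocked with 3% goat serum, then incubated 2 h at room temperature with the specific primary antibody. Detection with streptavidin-HRP for 40 min and DAB, hematoxylin counterstain, microscopic imaging.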

Mus musculus [10] = assay: Decrease in FOXP3-postive T cells in BALB/c mouse xenografted with CT26 cells at 50 mg/kg via oral gavage for 17 day by immunohistochemical analysis; type: functional, organism-based; summary of the method: as §2
[11] = Toxicity in BALB/c mouse xenografted with mouse CT26 cells assessed as effect on body weight at 50 mg/kg, po via gavage for 17 days and measured at day 17; type: organism-based; details: in vivo, 408 h
Mus musculus [12] = assay: Induction of apoptosis in BALB/c mouse xenografted with CT26 cells assessed as nuclear chromatin margination at 50 mg/kg via oral gavage for 17 days by H&E staining based analysis; type: functional, organism-based
Summary of the method: (§3)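 Tumor tissue from the 17-day CT26/BALB/c gavage study stained with hematoxylin and eosin. Nuclei, cytoplasm and cell morphology assessed by microscopy.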

Mus musculus [13] = assay: Induction of apoptosis in BALB/c mouse xenografted with CT26 cells assessed as nuclear chromatin condensation at 50 mg/kg via oral gavage for 17 days by H&E staining based analysis; type: functional, organism-based; summary of the method: as §3
CT26 [14] = assay: Antitumor activity against mouse CT26 cells xenografted in BALB/c mouse assessed as decrease in tumour weight at 50 mg/kg, po via gavage for 17 days by vernier caliper method relative to control; type: functional; details: 408 h
[15] = target: Indoleamine 2,3-dioxygenase 1 (Mus musculus) (UniProt P28776); assay: Reversal of IDO1-mediated immunosuppression in mouse CT26 co-cultured with T-cells assessed as increase in IFN-gamma production measured after 48 hrs by ELISA relative to control; summary of the method: as §1
Mus musculus [16] = assay: Increase in Granzyme B expression in BALB/c mouse xenografted with CT26 cells at 50 mg/kg via oral gavage for 17 day by immunohistochemical analysis; type: functional, organism-based; summary of the method: as §2
Mus musculus [17] = assay: Induction of apoptosis in BALB/c mouse xenografted with CT26 cells at 50 mg/kg via oral gavage for 17 days by TUNEL assay; type: functional, organism-based
Summary of the method: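 TUNEL staining of tumor sections from the 17-day CT26/BALB/c study. Apoptotic nuclei scored by fluorescence microscopy under a FITC filter (green).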

Mus musculus [18] = assay: Induction of apoptosis in BALB/c mouse xenografted with CT26 cells assessed as cell shrinkage at 50 mg/kg via oral gavage for 17 days by H&E staining based analysis; type: functional, organism-based; summary of the method: as §3
Mus musculus [19] = assay: Increase in infiltrating CD8-positive T cells in BALB/c mouse xenografted with CT26 cells at 50 mg/kg via oral gavage for 17 day by immunohistochemical analysis; type: functional, organism-based; summary of the method: as §2
Mus musculus [20] = assay: Increase in IFN-gamma expression in BALB/c mouse xenografted with CT26 cells at 50 mg/kg via oral gavage for 17 day by immunohistochemical analysis; type: functional, organism-based; summary of the method: as §2
[21] = target: Indoleamine 2,3-dioxygenase 1 (Mus musculus) (UniProt P28776); assay: Reversal of IDO1-mediated immunosuppression in mouse CT26 co-cultured with T-cells assessed as increase in IFN-gamma production measured after 48 hrs by ELISA; summary of the method: as §1

SMILES	IC50 [1] [µM]	viability at 24 h, 30 µM [2] [%]	also measured
CCOc1ccc(/C=N/NC(=O)c2c(O)ccc3ccccc23)cc1	27.3	112	
CCC(Nc1ccc(Cl)cc1C)C(=O)N/N=C/c1cccc2ccccc12 (stereo not drawn)	2.2		
O=C(N/N=C/c1c(O)ccc2ccccc12)Nc1ccccc1	> 30	102	
O=C(Cn1cnc2scc(-c3ccc(Cl)cc3)c2c1=O)NCc1ccco1	12.4	108	
COc1ccccc1NCC(=O)N/N=C/c1c(O)ccc2ccccc12	8.6	114	
O=c1[nH]cc(F)c(=O)[nH]1			Activity (CT26 [3]): Active
CCNC(=O)C(=O)N/N=C/c1c(O)ccc2ccccc12	> 30	102	
COc1ccccc1N(CC(=O)N/N=C/c1c(O)ccc2ccccc12)S(C)(=O)=O	> 30	89	
c1ccc(C2=Nn3c(CN4CCc5ccccc54)nnc3SC2)cc1	> 30	98	
OC(CC1c2ccccc2-c2cncn21)C1CCCCC1 (stereo not drawn)			inhibition [4]: < 20%
Cc1ccccc1NC(=O)c1cc2ccccc2c(/C=N/Nc2nc3ccccc3s2)c1O		101	
Cc1ccc(C2=Nn3c(CNc4ccc(F)cc4)nnc3SC2)cc1		110	
Cc1ccc(-c2csc3ncn(CC(=O)Nc4cccc5ccccc45)c(=O)c23)cc1	20.1	99	
NS(=O)(=O)c1ccc(NC(=O)Cn2cnc3scc(-c4ccco4)c3c2=O)cc1		77	
CCC(Nc1ccc(Cl)cc1C)C(=O)N/N=C/c1c(O)ccc2ccccc12 (stereo not drawn)	2.1	105	Activity [5]: Active; Activity [6]: 6.7%; Activity (HeLa): inactive
Cc1ccc(NCc2nnc3n2N=C(c2ccc(Cl)cc2)CS3)cc1		100	
CN(C)c1ccc(/C=C(/NC(=O)c2ccccc2Cl)C(=O)N/N=C/c2c(O)ccc3ccccc23)cc1		66	
Cc1sc2ncn(CC(=O)NCc3ccccc3)c(=O)c2c1-c1ccc(Br)cc1		84	
COc1ccc(CC(=O)N/N=C/c2c(O)ccc3ccccc23)cc1	> 30	91	
O=C(CSc1ccc(Cl)cc1)N/N=C/c1c(O)ccc2ccccc12	6	106	
COc1cccc(NCc2nnc3n2N=C(c2ccc(Br)cc2)CS3)c1	20.6	101	

SMILES	IC50 [1] [µM]	viability at 24 h, 30 µM [2] [%]	also measured
Cc1ccc(OCC(=O)N/N=C/c2c(O)ccc3ccccc23)c(C)c1	> 30	80	
COc1ccc(NC(=O)Cn2cnc3scc(-c4ccc(OC)c(OC)c4)c3c2=O)cc1	5.6	101	
O=C(Cn1cnc2scc(-c3ccccc3)c2c1=O)NC(=O)Nc1ccccc1	> 30	85	
CN(C)c1ccc(C(=O)N/N=C/c2c(O)ccc3ccccc23)cc1	21.1	114	
Fc1ccc(C2=Nn3c(CNc4ccc5c(c4)OCO5)nnc3SC2)cc1		100	
O=C(Cc1ccccc1)N/N=C/c1c(O)ccc2cc([N+](=O)[O-])ccc12	4.8	108	inhibition [4]: < 20%; Activity (HeLa): inactive
Cc1nc2ccccc2n1Cc1nnc2n1N=C(c1ccc(Cl)cc1)CS2		85	
O=C(N/N=C/c1c(O)ccc2ccccc12)C(=O)Nc1cccc(C(F)(F)F)c1		59	
COc1cccc(NCc2nnc3n2N=C(c2cccc(OC)c2)CS3)c1	> 30	104	
Oc1ccccc1CN1CCCC(c2n[nH]cc2-c2ccc(Cl)cc2)C1 (stereo not drawn)	18.6	101	
CCOc1ccc(NCc2nnc3n2N=C(c2cccs2)CS3)cc1	> 30	101	
COc1ccccc1C(=O)N/N=C/c1c(O)ccc2ccccc12	11.3	100	
O=C(Cc1ccc([N+](=O)[O-])cc1)N/N=C/c1c(O)ccc2ccccc12	10.3	106	
NS(=O)(=O)NCCNc1nonc1/C(=N/O)Nc1ccc(F)c(Br)c1			inhibition [4]: < 20%
CCC(Nc1ccc(Cl)cc1C)C(=O)N/N=C/c1ccccc1O (stereo not drawn)			inhibition [4]: < 20%; Activity (HeLa): inactive
Oc1ccc2ccccc2c1/C=N/Nc1nccs1	> 30	99	
CCC(Nc1ccc(Cl)cc1C)C(=O)N/N=C/c1ccccc1 (stereo not drawn)			inhibition (CT26 [7]): Active; Activity [5]: Active; inhibition [4]: < 20%; Activity (CT26 [8]): inactive; Activity (Mus musculus [9]): Active; Activity (Mus musculus [10]): Active; Activity [11]: Non-Toxic; Activity (Mus musculus [12]): Active; Activity (Mus musculus [13]): Active; inhibition in vivo at 50 mg/kg (CT26 [14]): 36%; fold change (FC) [15]: 2; Activity [6]: 5.9%; Activity (Mus musculus [16]): Active; Activity (Mus musculus [17]): Active; Activity (Mus musculus [18]): Active; Activity (HeLa): inactive; Activity (Mus musculus [19]): Active; Activity (Mus musculus [20]): Active
NS(=O)(=O)NCCNc1nonc1C(=NO)Nc1ccc(F)c(Br)c1 [EPACADOSTAT]		92	
COc1ccc(NC(=O)Cn2cnc3scc(-c4ccc(C)cc4)c3c2=O)cc1	3.2	107	inhibition (CT26 [7]): Active; Activity [5]: Active; inhibition [4]: < 20%; Activity (Mus musculus [12]): Active; Activity (Mus musculus [13]): Active; Activity [21]: Active; Activity [6]: 10.8%; Activity (Mus musculus [18]): Active; Activity (HeLa): inactive
O=C(Cn1cnc2scc(-c3ccc(F)cc3)c2c1=O)NC(=O)NCc1ccccc1	> 30	100	
